Compound activity from PubChem BioAssay.
Glyco luc inh – N-linked glycosylation inhibition. hit rate 0.23% among 360,000. AID 588692. reporter increase, % at 12.5 µM. D54 ERlucT glycosylation luciferase reporter, 24 h; percent of 100 nM tunicamycin response;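 active means mean luciferase reporter signal, scaled so untreated is 0 and the glycosylation-blocking control 100, at or above a set limit in every replicate; inconclusive means mean reaches the limit but not every replicate does; inactive means mean below the limit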;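 further: luciferase carries N-glycosylation sites so blocking glycosylation raises the light; 0% = median of neutral control wells and 100% = median of 100 nM tunicamycin wells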
Rtt109 HAT inh – C. albicans Rtt109 histone acetyltransferase inhibition | purified Rtt109/Vps75, ThioGlo CoA-SH fluorescence, 4 h | Q5AAJ8 | inhibition, % at 34.9 µM | AID 540336 | hit rate 0.16% among 330,000;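 active means inhibition of at least 50% in every replicate; inconclusive means best replicate reaches 50% inhibition but some replicates fall short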
Target sequence (Q5AAJ8 whole entry, looked up): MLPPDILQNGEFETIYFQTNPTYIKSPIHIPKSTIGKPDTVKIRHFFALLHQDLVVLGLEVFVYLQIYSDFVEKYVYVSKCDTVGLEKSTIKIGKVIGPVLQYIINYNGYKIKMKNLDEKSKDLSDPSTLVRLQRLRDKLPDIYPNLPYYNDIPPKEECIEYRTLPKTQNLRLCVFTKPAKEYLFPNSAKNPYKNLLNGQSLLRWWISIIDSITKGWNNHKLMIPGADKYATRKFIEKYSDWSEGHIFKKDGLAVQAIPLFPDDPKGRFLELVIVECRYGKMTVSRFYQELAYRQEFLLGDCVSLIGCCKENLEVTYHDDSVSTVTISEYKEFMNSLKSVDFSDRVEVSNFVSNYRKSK
PfHsp90 yeast 2 – inhibits growth of yeast expressing Plasmodium falciparum Hsp90; S. cerevisiae expressing PfHsp90, BacTiter-Glo ATP, 48 h; yeast lacking PDR1 and PDR3 efflux regulators; inhibition, % at 9.4 µM; hit rate 0.32% among 310,000; AID 504621;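 active means every replicate shows inhibition above about 80%, whatever the replicate mean, limit read from the data; inconclusive means mean inhibition reaches the set limit but some replicate falls short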;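 further: 0% = DMSO neutral controls and 100% = 20 µM radicicol positive controls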
PAX8 reporter – lowers PAX8-driven luciferase in RMG-I cells; RMG-I TPO-luciferase reporter, SteadyGlo, 24 h; inhibition, % at 12.6 µM; hit rate 1.2% among 360,000; AID 652154;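 active means mean replicate inhibition at least 60% with every replicate also reaching 60%; inconclusive means only one of the two criteria is met; inactive means mean below 60% and not all replicates reaching 60%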;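 further: luciferase light reporting Pax8 driven TPO promoter activity; plate controls were median of neutral control wells for no effect and mitoxantrone controls for full effect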
Arrestin-AP2 inh – human beta-arrestin and AP2 interaction inhibition. FITC-arrestin peptide / GST-AP2 beads, flow cytometry; AP2 beta2 appendage carries R879A mutation. inhibition, % at 10 µM. hit rate 0.31% among 340,000;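 active means inhibition above a set limit, near 3 SD of compounds lacking own fluorescence, cut at about 54% in these data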;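 further: plate controls were DMSO wells for no effect and 5 µM unlabelled arrestin peptide for full effect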
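Material – AP2 appendage R879A on GSH beads · Buffer or medium – PBS with 0.05% Tween 20 and 0.1% BSA · Probe or stimulus – fluorescein-tagged arrestin peptide at 50 nM final · Incubation – compound with beads 12 min RT, then probe 1 h RT · Detection – high-throughput flow cytometry of beads, ex 488, em 535 nm · Evaluation – percent response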
HIV Env fusion – HIV envelope-mediated fusion inhibition. hit rate 1.1% among 360,000. HeLa-JRFL Env/CEM21 cell fusion, luciferase. AID 651610. inhibition, % at 12.3 µM;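 active means mean replicate inhibition score of at least 50 and every replicate individually at or above 50; inconclusive means only one of the two criteria met; inactive means mean below 50 and not all replicates reaching 50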;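 further: 0% = plate neutral controls and 100% = maraviroc near 300 nM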
* = called active by the depositor; ? = inconclusive; / = no result shown; [ ] = another dose, or the depositor's remark. This is a sample that favours compounds with a hit; in the whole collection about 2.3% have one here.

SMILES | Glyco luc inh | Rtt109 HAT inh | PfHsp90 yeast 2 | PAX8 reporter | Arrestin-AP2 inh | HIV Env fusion
O=C(C[C@@H]1C[C@H]2c3cc(NS(=O)(=O)c4ccc(F)cc4)ccc3O[C@H]2[C@H](CO)O1)NC1CCCCC1 | / | / | / | 11.8 | / | 21.9[16.7 µM]
Cc1[nH]c2ccc(C(=O)N3CCN(Cc4ccccc4)CC3)cc2c1C | -4.2 | 2.4 | 2.9 | 14.2 | 2.5 | 1.7
COc1ccc(NC(=S)N2CCCC(c3nc4ccc(C)cc4[nH]3)C2)c(OC)c1 (centres undefined) | 4.6 | -2.8 | 22.7 | 14.6 | 0.5 | -6.2
CCN(CC)c1ccc(/C=N/Nc2nc(C)cc(=O)[nH]2)c(O)c1 | -14.7 | -2.9 | -15.0 | 74.6* | 6.2 | 6.2
COc1cc(Cl)nn(-c2ccccc2)c1=O | 0.0 | -4.4 | / | -1.1 | 26.4 | -40.7
CCCNC(=O)Nc1ccc2c(c1)C(=O)N(C)C[C@H](OC)[C@@H](C)CN(C(=O)C1CC1)[C@H](C)CO2 | / | / | / | -3.7 | / | /
COc1ccc2c(c1)[C@H]1[C@H](CO2)[C@H](c2ccccc2)[C@]2(C)C(=O)Nc3cc(OC)c(OC)cc3C(=O)N12 | 59.2* | 9.9 | -57.5 | 5.8 | -6.6 | 102.0*
O=C(C[C@H]1CC[C@@H](NC(=O)c2ccccc2)[C@H](CO)O1)NCc1ccc(Oc2ccccc2)cc1 | / | / | / | 11.1 | / | 66.5*[16.7 µM]
COc1ccccc1C=NN1C(=O)CSC1=S | 4.2 | -4.8 | -3.0 | 8.8 | 1.9 | -12.6
O=C(C[C@H]1C=C[C@@H](NC(=O)Nc2ccc(F)cc2)[C@H](CO)O1)NCCN1CCCC1 | / | / | / | -5.9 | / | 12.7[16.7 µM]
N#C[C@H]1[C@@H](c2ccccc2/C=C/c2ccccc2)[C@@H](CO)N1S(=O)(=O)c1cccc(F)c1 | / | / | / | 19.4 | / | 58.3*[16.7 µM]
Fc1ccc2cnc(-c3ccccc3)c(-c3ccc(C(F)(F)F)cc3)c2c1 | -1.5 | 1.7 | 9.1 | 10.2 | -0.5 | 31.4
CN1C(=O)c2cc(NC(=O)Nc3cccc(Cl)c3)ccc2OC[C@H]2O[C@H](CC(=O)NCCc3ccncc3)CC[C@@H]21 | / | / | / | -4.0 | / | /
O=C(NCC1CCCCC1)[C@H]1[C@H](CO)[C@H]2Cn3c(cccc3=O)[C@@H]1N2C(=O)c1cccnc1 | / | / | / | / | / | 11.7[16.7 µM]
CCCCCCCCN1C(=O)[C@H](CC(=O)NCCCCc2ccccc2)C[C@@]2(C(=O)OCC)CCCC=C12 | / | / | / | 14.7 | / | 68.6*
COc1cc(NC(=O)c2ccc(OC)c([N+](=O)[O-])c2)ccc1NC(=O)c1ccco1 | -1.4 | ? | 25.9 | 21.5 | 17.7 | -3.1
COc1ccccc1N1CCN(S(=O)(=O)CCNC(=O)/C=C/c2ccc3c(c2)OCO3)CC1 | -1.3 | / | / | 4.1 | / | -22.7
Cc1nn(C)cc1[C@@H]1C[C@H]2CN(Cc3cccc(Cl)c3)C(=O)[C@]23CCCN13 | 0.4 | 52.6* | -4.3 | -2.2 | 6.9 | 13.3
COc1cccc(-n2c(SCC(=O)N3CCc4ccccc43)nnc2-c2c[nH]c3ccccc23)c1 | -12.2 | -0.6 | -11.4 | 5.6 | 18.8 | 56.0*
CCOC(=O)C1CCN(C(=O)c2ccc3c(c2)C(=O)N(c2ccccc2C)C3=O)CC1 | 1.5 | 1.2 | -12.2 | -16.1 | 1.0 | 85.2*
O=C(C[C@@H]1CC[C@@H]2[C@H](COC[C@H](O)CN2Cc2cccc(F)c2)O1)NCC1CCCCC1 | / | / | / | -36.8 | / | /
CCOc1ccc(-n2c(SCc3cc(=O)oc4cc(C)ccc34)nnc2-c2cccnc2)cc1 | 3.7 | -8.7 | 5.2 | 65.3* | 3.3 | /
COc1ccc(N2CCc3c(C)nc4c(OC)cccc4c32)cc1 | 35.4* | -8.1 | -14.8 | 26.5 | -2.5 | -40.4
C[C@@H]1CN([C@H](C)CO)C(=O)c2cc(-c3ccccc3)cnc2O[C@H]1CN(C)C(=O)C1CCCCC1 | / | / | / | / | / | 3.0[16.7 µM]
CCOc1ccc(-c2cc(CCCC(=O)Nc3cccc(OC)c3)no2)cc1 | 19.3 | 2.7 | -14.7 | 1.0 | 20.7 | 75.7*
SMILES | Glyco luc inh | Rtt109 HAT inh | PfHsp90 yeast 2 | PAX8 reporter | Arrestin-AP2 inh | HIV Env fusion
C[C@H]1CN([C@@H](C)CO)C(=O)Cc2cc(NS(=O)(=O)c3cccs3)ccc2O[C@@H]1CN(C)Cc1ccc(C(F)(F)F)cc1 | / | / | / | 17.3 | / | 4.9[16.7 µM]
CCOC(=O)/C=C(\C)Sc1cc(O)c2ccccc2c1O | 5.3 | 3.5 | -3.0 | 35.2 | 33.7 | 11.4
O=C(N/N=C\c1ccc([N+](=O)[O-])s1)c1cncc(Br)c1 | -20.7 | 1.7 | 2.8 | 86.1* | 15.1 | 103.8*
COCCNC(=S)N1CCc2cc(OC)c(OC)cc2C1c1cccs1 (centres undefined) | 58.6* | 0.0 | -9.3 | 15.4 | 5.1 | 12.7
C[C@H](CO)N1C[C@H](C)[C@@H](CN(C)C)Oc2ccc(NC(=O)NC3CCCCC3)cc2CC1=O | / | / | / | 4.5 | / | /
CCOc1ccc(C(=O)N2CCN(c3ccccn3)CC2)cc1 | -0.9 | 10.5 | 4.8 | 5.2 | 18.9 | 30.8
C[C@H]1CN([C@@H](C)CO)C(=O)c2cccc(NS(=O)(=O)c3ccc(F)cc3)c2O[C@@H]1CN(C)C(=O)Nc1ccc(F)cc1 | / | / | / | / | / | -8.9[16.7 µM]
Cc1ccc(S(=O)(=O)N(C)C[C@H]2OCCCC[C@H](C)Oc3ccc(NS(=O)(=O)c4ccc(Cl)cc4)cc3C(=O)N([C@@H](C)CO)C[C@@H]2C)cc1 | / | / | / | 88.8* | / | 6.5[16.7 µM]
COc1cccc(OC)c1C(=O)Nc1ccccc1N1CCCC1 | 1.6 | -1.5 | -4.3 | / | 6.8 | 4.0
Cc1cc(C(=O)Nc2ccc3c(c2)C(=O)N(C)[C@H]2CC[C@@H](CC(=O)NC4CCCC4)O[C@@H]2CO3)no1 | / | / | / | -18.6 | / | 0.4[16.7 µM]
Cc1ccc2cc3c(N)c(C(=O)N4CCOCC4)sc3nc2c1 | -12.3 | 11.0 | -14.0 | / | 0.3 | -271.5
CC1CCN(C(=O)c2cc3nc(-c4ccccc4)cc(-c4ccccc4)n3n2)CC1 | -5.1 | -20.6 | -10.2 | / | -7.0 | 76.8*
Cc1ccc2nc3sc(C(=O)N4CCOCC4)c(N)c3cc2c1 | -19.5 | -21.8 | 5.6 | 82.0* | -9.7 | 73.8*
O=S(=O)(c1ccc2c(c1)OCCO2)N1CCN(S(=O)(=O)c2ccco2)CC1 | -1.8 | 1.3 | 2.2 | 3.3 | 11.5 | -14.8
C[C@@H]1CN([C@@H](C)CO)C(=O)c2cc(NS(=O)(=O)c3ccc(Cl)cc3)ccc2O[C@@H]1CN(C)C(=O)Nc1cccc2ccccc12 | / | / | / | 9.1 | / | 12.8[16.7 µM]
O=c1c(Cl)cc(Cl)nn1-c1ccccc1 | 7.2 | -1.5 | -5.8 | 87.8* | 9.9 | -44.0
CCCCCCN1C=CC(=C2C(=O)c3ccccc3C2=O)C=C1 | -19.0 | 14.8 | 30.8 | 67.1* | -15.0 | 43.5
CCC(=O)N1[C@@H]2c3cccc(=O)n3C[C@@H]2[C@@H](CO)[C@@H]1C(=O)N1CCc2ccccc2C1 | / | / | / | -18.4 | / | /
Cc1cc(/C=C2\SC(=S)N(C)C2=O)c(C)n1-c1ccc(O)cc1 | -19.8 | -4.6 | 96.0* | 7.1 | -5.0 | 0.2
